In ChEMBL document CHEMBL4382230, “Structure-activity relationships, biological evaluation and structural studies of novel pyrrolonaphthoxazepines as antitumor agents” (Eur J Med Chem, 2019):
≈ marks a conversion by molar mass, not a printed value. Calls of active or inactive are those of the source. The calls are words filed in the database; no cut-off is given here.

How the values were obtained:
HL-60 [1] = assay: Cytotoxicity against human HL60 cells assessed as reduction in cell viability after 72 hrs by alamar blue assay; format: functional, cell-based; conditions: HL-60, 72 h
Method in brief: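 HL-60 at 300,000 cells/ml treated in triplicate with compound or vehicle (0.1% v/v DMSO) for 72 h. Cells then incubated in 10% (v/v) AlamarBlue and fluorescence read at excitation 544 nm, emission 590 nm. IC50 is the mean of at least three separate determinations.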

GISTT1 = assay: Cytotoxicity against human GISTT1 cells assessed as reduction in cell viability at 1 uM after 48 hrs by alamar blue assay; format: functional, cell-based
Method in brief: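 GIST-T1 seeded at 4000 cells/well, exposed to 1 or 10 μM for 48 h; viability read by AlamarBlue.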

A2780 = assay: Cytotoxicity against human A2780 cells after 48 hrs by MTT assay; format: functional, cell-based; conditions: A2780, 48 h
Method in brief: (§1)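 Cells seeded at 12,000 to 17,000 per well depending on line, incubated overnight, then given serial dilutions of ligand for 48 h. MTT at 2.5 mg/mL added for 4 h at 37 °C, formazan solubilized overnight (10% SDS, 45% dimethylformamide, pH 5.5), absorbance read at 595/690 nm. IC50 from log-dose response curves; mean ± SE of three independent assays.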

[2] = Cytotoxicity against human A2780AD cells after 48 hrs by MTT assay; format: functional, cell-based; method in brief: as §1
[3] = Ratio of IC50 for human A2780AD cells to IC50 for human A2780 cells; format: functional
Method in brief: (§2)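 Relative resistance: IC50 in the P-gp overexpressing resistant line divided by IC50 in the parental line. Both IC50s came from the 48 h MTT assay (serial dilutions, absorbance at 595/690 nm, log-dose response curves, three independent assays).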

NIH3T3 [4] = assay: Cytotoxicity against mouse NIH/3T3 cells after 48 hrs by MTT assay; format: cell-based; conditions: NIH3T3, 48 h; method in brief: as §1
NIH3T3 [5] = assay: Cytotoxicity against mouse NIH/3T3 cells harboring MDR G185 after 48 hrs by MTT assay; format: functional, cell-based; conditions: NIH3T3, 48 h; method in brief: as §1
[6] = Ratio of IC50 for mouse NIH/3T3 cells harboring MDR G185 to IC50 for mouse NIH/3T3 cells; method in brief: as §2
HL-60 [7] = assay: Cell cycle arrest in human HL60 cells assessed as accumulation of cells at G2/M phase at 10 uM after 24 hrs by propidium iodide staining-based flow cytometric analysis; format: functional
Method in brief: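 HL-60 exposed to 10 μM for 24 h, vehicle 0.1% DMSO. Cells plated at 2×10^5 cells/mL, stained in PBS with 0.1% sodium citrate, 0.1% NP40 and propidium iodide for 30 min at room temperature in the dark. DNA content by flow cytometry; G2/M fraction reported.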

Tubulin (Homo sapiens) [8] = molecular target: T1, Tubulin (Homo sapiens) (UniProt P68371+Q9H4B7+P0DPH7+P68366+Q13509+Q71U36+P04350+Q3ZCM7+P07437+P68363+Q9BQE3+Q6PEY2+Q13885+Q9BVA1+Q9BUF5); assay: Inhibition of tubulin (unknown origin) polymerization at 27.5 uM measured over 70 mins by turbidity method; format: protein-complex assay
Method in brief: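 Tubulin at 25 µM in GAB buffer (10 mM sodium phosphate, 30% glycerol, 1 mM EGTA, 6 mM MgCl2, 1 mM GTP, pH 6.7) with 27.5 µM compound or DMSO vehicle. Turbidity is read at 355 nm for 70 min at 37 °C. Data are normalized to the initial stable absorbance plateau to correct for compound absorbance.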

[9] = Apparent solubility of compound in sodium phosphate buffer at 15 uM after 20 mins; format: physicochemical
A549 = assay: Cytotoxicity against human A549 cells assessed as reduction in cell survival at 0.1 to 10 uM after 18 hrs by MTT assay; format: functional, cell-based
Method in brief: (§3)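 Seeded at 2,500 cells/well in medium with 10% serum. After adhesion, exposed to 0.1, 1 and 10 μM in medium with 5% serum for 18 h. Medium then replaced with fresh medium containing 1.2 mM MTT for 4 h; formazan dissolved in DMSO, absorbance at 540 nm. Results given as % of basal response.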

B16-F10 = assay: Cytotoxicity against mouse B16F10 cells assessed as reduction in cell survival at 0.1 to 10 uM after 18 hrs by MTT assay; format: functional, cell-based; method in brief: as §3
PC-9 = assay: Cytotoxicity against human PC9 cells assessed as reduction in cell survival at 0.1 to 10 uM after 18 hrs by MTT assay; format: functional, cell-based; method in brief: as §3
HCC827 [10] = assay: Cytotoxicity against human HCC827 cells assessed as reduction in cell survival at 0.1 to 10 uM after 18 hrs by MTT assay; format: functional, cell-based; method in brief: as §3
HCC827 [11] = assay: Cytotoxicity against human HCC827 cells assessed as reduction in cell survival at 0.1 to 10 uM after 50 to 60 hrs by MTT assay; format: functional, cell-based
NB-4 [12] = assay: Cell cycle arrest in human NB4 cells assessed as accumulation of cells at G1 phase after 24 hrs by propidium iodide staining-based flow cytometric analysis; format: functional
Method in brief: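 NB4 cultured at 37 °C, 5% CO2 in RPMI-1640 with 10% heat-inactivated FBS. Treated at 50 and 100 nM, 1 and 10 μM for 24 h. Cells fixed/permeabilized in 70% ethanol overnight at 4 °C, then given RNase and 20 μg/ml PI for 30 min. Doublets excluded, 20,000 events per sample; cell-cycle phase distribution analysed.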

NB-4 [13] = assay: Induction of differentiation in human NB4 cells at 500 nM after 24 hrs in presence of ATRA by CD11c staining-based flow cytometric analysis; format: functional, cell-based
Method in brief: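 NB4 exposed to 0.5 μM compound together with 1 μM ATRA for 24 h. Cells stained with PE-conjugated CD11c (mouse IgG1-PE control) for 1 h at 4 °C in the dark, washed, resuspended in PBS with propidium iodide (0.25 μg/mL), then analysed by flow cytometry. Biological triplicates, mean ± S.E.M.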

Tubulin (Homo sapiens) [14] = molecular target: T1, Tubulin (Homo sapiens); assay: Displacement of podophyllotoxin from tubulin (unknown origin) by ultracentrifugation method; format: protein-complex assay
B16-F1 = assay: Cytotoxicity against mouse B16-F1 cells assessed as reduction in cell survival at 0.1 to 10 uM after 18 hrs by MTT assay; format: functional, cell-based; method in brief: as §3
Tubulin (Homo sapiens) [15] = molecular target: T1, Tubulin (Homo sapiens); assay: Binding affinity to tubulin (unknown origin) by analytical ultracentrifugation
[16] = Solubility of compound in pH 7.4 aqueous solution after 12 hrs by HPLC analysis; format: physicochemical
Method in brief: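 Water solubility at pH 7.4 measured by HPLC analysis.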

Row | Compound | IC50 (HL-60 [1]) [nM] | IC50 (A2780) [nM] | IC50 [2] [nM] | Ratio IC50 [3] | IC50 (NIH3T3 [4]) [nM] | IC50 (NIH3T3 [5]) [nM] | Ratio IC50 [6] | Activity (HL-60 [7]) | other results
1 | CN(C)C(=O)OC1=C(c2cccc3cccnc23)Oc2cc3ccccc3cc2-n2cccc21 | 300 | – | – | – | – | – | – | – | Activity (GISTT1): Active
2 | CC[C@]1(O)C[C@@H]2CN(CCc3c([nH]c4ccccc34)[C@@](C(=O)OC)(c3cc4c(cc3OC)N(C)[C@H]3[C@@](O)(C(=O)OC)[C@H](OC(C)=O)[C@]5(CC)C=CCN6CC[C@]43[C@@H]65)C2)C1 [VINBLASTINE] | – | 0.5 | 44 | 88 | 1 | 70.4 | 70.4 | – | –
3 | CC(=O)OC1=C(c2cccc3cccnc23)Oc2cc3ccccc3cc2-n2cccc21 | 263 | 76 | 79 | 1.03 | 34 | 68 | 2 | Active | Activity (GISTT1): Active; inhibition (Tubulin (Homo sapiens) [8]): Active; solubility at 20 min, 15 µM [9]: 0.36 µM (≈ 0.151 µg/mL); Activity (A549): Active; Activity (B16-F10): Active; Activity (PC-9): Active; Activity (HCC827 [10]): Active; Activity (HCC827 [11]): inactive; Activity (NB-4 [12]): Dose-dependent effect; Activity (NB-4 [13]): Active; inhibition (Tubulin (Homo sapiens) [14]): Active; Activity (B16-F1): Active; Kb (Tubulin (Homo sapiens) [15]): 115 ×10⁷ /M
4 | CCc1ccc2cccc(C3=C(OC(=O)N(CC)CC)c4cccn4-c4cc5ccccc5cc4O3)c2n1 | – | – | – | – | – | – | – | Active | –
5 | CC(=O)NC1=C(c2cccc3ccccc23)Oc2cc3ccccc3cc2-n2cccc21 | – | – | – | – | – | – | – | Active | –
6 | O=C1c2cccn2-c2cc3ccccc3cc2OC1c1cccc2ncccc12 (configuration not stated) | 2770 | – | – | – | – | – | – | – | –
7 | CCN(CC)CCCC(C)NC(=O)OC1=C(c2cccc3ccccc23)Oc2cc3ccccc3cc2-n2cccc21 (configuration not stated) | – | – | – | – | – | – | – | Active | –
8 | CCN(CC)CCCC(C)NC(=O)OC1=C(c2cccc3cccnc23)Oc2cc3ccccc3cc2-n2cccc21 (configuration not stated) | – | 1900 | 1350 | 0.71 | 2300 | 2500 | 1.08 | Active | inhibition (Tubulin (Homo sapiens) [8]): Active; solubility at 20 min, 15 µM [9]: 2.89 µM (≈ 1.62 µg/mL); inhibition (Tubulin (Homo sapiens) [14]): Active; Kb (Tubulin (Homo sapiens) [15]): 114 ×10⁷ /M
9 | CC(=O)OC1=C(c2cccc3cnccc23)Oc2cc3ccccc3cc2-n2cccc21 | – | 301 | 810 | 2.69 | 375 | 876 | 2.33 | – | inhibition (Tubulin (Homo sapiens) [8]): Active; solubility at 20 min, 15 µM [9]: 0.22 µM (≈ 0.0921 µg/mL); inhibition (Tubulin (Homo sapiens) [14]): Active; Kb (Tubulin (Homo sapiens) [15]): 16 ×10⁷ /M
10 | COC(=O)Nc1nc2ccc(C(=O)c3cccs3)cc2[nH]1 [NOCODAZOLE] | – | – | – | – | – | – | – | – | solubility at 12 h [16]: < 1000 µg/mL
11 | CC(=O)OC1=C(c2cnc3ccccc3c2)Oc2cc3ccccc3cc2-n2cccc21 | 6460 | – | – | – | – | – | – | Active | Activity (A549): inactive; Activity (B16-F10): inactive; Activity (PC-9): inactive; Activity (HCC827 [10]): inactive; Activity (HCC827 [11]): inactive; Activity (B16-F1): inactive
12 | CCN(CC)C(=O)OC1=C(c2cccc3cccnc23)Oc2cc3ccccc3cc2-n2cccc21 | 4580 | – | – | – | – | – | – | – | –
13 | COc1cc2c(c(OC)c1OC)-c1ccc(OC)c(=O)cc1[C@@H](NC(C)=O)CC2 [COLCHICINE] | – | 13.1 | 500 | 38.2 | 25 | 1120 | 44.7 | – | –
14 | CC(=O)O[C@H]1C(=O)[C@@]2(C)[C@H]([C@H](OC(=O)c3ccccc3)[C@]3(O)C[C@H](OC(=O)[C@H](O)[C@@H](NC(=O)c4ccccc4)c4ccccc4)C(C)=C1C3(C)C)[C@]1(OC(C)=O)CO[C@@H]1C[C@@H]2O [PACLITAXEL] | – | 3.3 | 700 | 212.12 | 25 | 4880 | 195 | – | –
15 | O=C1c2cccn2-c2cc3ccccc3cc2OC1c1cccc2cccnc12 (configuration not stated) | 1080 | – | – | – | – | – | – | – | –
